# Assay results reported in ChEMBL document CHEMBL5346974, “Discovery of 5-Phenylpyrazolopyrimidinone Analogs as Potent Antitrypanosomal Agents with In Vivo Efficacy” (J Med Chem, 2023).
# Active and inactive are the calls of the source. The calls are words filed in the database; no cut-off is given here.
# Tests used:
# Format in all cases: functional, organism-based
# [1] = test system: Trypanosoma brucei brucei; test: In vivo antitrypanosomal activity against Trypanosoma brucei brucei infected stage-I mouse model of HAT assessed as clearance of peripheral blood parasites at 50 mg/kg, po twice daily for 5 consecutive days measured for 60 days of post infection; details: time 60.0 day
# Procedure, shortened: (§1)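 Mice in groups of three were infected IP with 10^4 T. b. brucei Squib 427 […]. Parasitemia was checked by tail-vein blood microscopy up to 63 dpi, plus SL RNA qPCR on survivors.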
# [2] = test system: Trypanosoma brucei brucei; test: In vivo antitrypanosomal activity against Trypanosoma brucei brucei infected stage-I po dosed mouse model of HAT assessed as clearance of parasitemia treated twice daily for 5 consecutive days; details: dose 6.25-50 mg/kg, time 5.0 day; procedure, shortened: as §1
# [3] = test system: Trypanosoma brucei brucei; test: In vivo antitrypanosomal activity against Trypanosoma brucei brucei infected stage-I mouse model of HAT assessed as clearance of peripheral blood parasites at 50 mg/kg, po twice daily for 5 consecutive days; details: time 5.0 day; procedure, shortened: as §1
Structure (SMILES),Activity [1],Activity [2],Activity [3]
CC(C)c1n[nH]c2c(=O)[nH]c(-c3ccc(F)cc3)nc12,Active,Dose-Dependent Effect,–
Cc1ccc(C(=O)Nc2ccc(S(=O)(=O)O)c3cc(S(=O)(=O)O)cc(S(=O)(=O)O)c23)cc1NC(=O)c1cccc(NC(=O)Nc2cccc(C(=O)Nc3cc(C(=O)Nc4ccc(S(=O)(=O)O)c5cc(S(=O)(=O)O)cc(S(=O)(=O)O)c45)ccc3C)c2)c1,–,–,Active
